Test results published in ChEMBL document CHEMBL1156597, “Structure-activity relationship of kahalalide F synthetic analogues” (J Med Chem, 2008).

Experiments:
DU-145 [1] = assay: Cytotoxicity against human DU145 cells after 48 hrs by SRB assay; type: functional, cell-based; settings: Homo sapiens, DU-145, 48 h
Procedure, shortened: (§1)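 Cells grown in RPMI 1640 with 10% FBS and penicillin/streptomycin at 37 °C and 5% CO₂, trypsinized, then seeded at 5 × 10³/well. After 18 h drug-free attachment, samples in DMSO/EtOH/PBS (0.5:0.5:99) were added for 48 h continuous exposure. Cells were fixed with cold TCA (1 h, 4 °C) and stained with SRB (10 min). Tris-solubilized stain read at 490 nm. Triplicate wells, mean ± SD; GI₅₀ derived.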

SK-MEL-28 [2] = assay: Cytotoxicity against human SK-MEL-28 cells
HT-29 = assay: Cytotoxicity against human HT29 cells after 48 hrs by SRB assay; type: functional, cell-based; settings: Homo sapiens, HT-29, 48 h; procedure, shortened: as §1
A549 = assay: Cytotoxicity against human A549 cells after 48 hrs by SRB assay; type: functional, cell-based; settings: Homo sapiens, A549, 48 h; procedure, shortened: as §1
DU-145 [3] = assay: Cytotoxicity against human DU145 cells
SK-MEL-28 [4] = assay: Cytotoxicity against human SK-MEL-28 cells after 48 hrs by SRB assay; type: functional, cell-based; settings: Homo sapiens, SK-MEL-28, 48 h; procedure, shortened: as §1
LoVo [5] = assay: Cytotoxicity against human doxorubicin resistant LoVo cells after 48 hrs by SRB assay; type: functional; procedure, shortened: as §1
K562 = assay: Cytotoxicity against human K562 cells after 48 hrs by SRB assay; type: functional; settings: K562, 48 h; procedure, shortened: as §1
LoVo [6] = assay: Cytotoxicity against human LoVo cells after 48 hrs by SRB assay; type: functional
PANC-1 = assay: Cytotoxicity against human PANC1 cells after 48 hrs by SRB assay; type: functional; settings: PANC-1, 48 h; procedure, shortened: as §1
HeLa = assay: Cytotoxicity against human HeLa cells after 48 hrs by SRB assay; type: functional; procedure, shortened: as §1
[7] = Cytotoxicity against human IGROV-ET cells after 48 hrs by SRB assay; type: functional; procedure, shortened: as §1
[8] = Cytotoxicity against human HeLa-APL cells after 48 hrs by SRB assay; type: functional; procedure, shortened: as §1
SK-BR-3 = assay: Cytotoxicity against human SKBR3 cells after 48 hrs by SRB assay; type: functional; settings: SK-BR-3, 48 h; procedure, shortened: as §1
[9] = Cytotoxicity against human IGROV cells after 48 hrs by SRB assay; type: functional; procedure, shortened: as §1
LNCaP = assay: Cytotoxicity against human LNcaP cells after 48 hrs by SRB assay; type: functional; procedure, shortened: as §1
[10] = read-out: LC50 (the source's name)

Compound `C/C=C1\NC(=O)[C@H](Cc2ccccc2)NC(=O)[C@@H](C(C)C)NC(=O)[C@@H]([C@H](C)CC)NC(=O)[C@H](NC(=O)[C@H](NC(=O)[C@H]2CCCN2C(=O)[C@H](NC(=O)[C@@H](NC(=O)[C@@H](NC(=O)[C@H](NC(=O)CCCC(C)C)C(C)C)[C@@H](C)O)C(C)C)C(C)C)[C@H](C)CC)[C@H](C)OC(=O)[C@H](C(C)C)NC1=O` has an IC50 (DU-145 [1]) of 3.67 µM, an IC50 (SK-MEL-28 [2]) of 3.67 µM and an IC50 (HT-29) of 3.67 µM.

`C/C=C1\NC(=O)[C@H](Cc2ccccc2)NC(=O)[C@@H](C(C)C)NC(=O)[C@@H]([C@H](C)CC)NC(=O)[C@H](NC(=O)[C@H](NC(=O)[C@H](CCCN)NC(=O)[C@H]2CCCN2C(=O)[C@@H](NC(=O)[C@H](NC(=O)[C@@H](NC(=O)[C@H](NC(=O)CCCC(C)C)C(C)C)[C@@H](C)O)C(C)C)C(C)C)[C@H](C)CC)[C@H](C)OC(=O)[C@H](C(C)C)NC1=O` showed an IC50 (A549) of 3.39 µM, an IC50 (DU-145 [1]) of 3.39 µM and an IC50 (SK-MEL-28 [2]) of 3.39 µM. It also gave an IC50 (HT-29) of 3.39 µM.

`C/C=C1\NC(=O)[C@H](Cc2ccccc2)NC(=O)[C@@H](C(C)C)NC(=O)[C@@H]([C@H](C)CC)NC(=O)[C@H](NC(=O)[C@H](NC(=O)[C@@H](NC(=O)[C@H](NC(=O)CCCC(C)C)C(C)C)[C@@H](C)O)[C@H](C)CC)[C@H](C)OC(=O)[C@H](C(C)C)NC1=O` showed an IC50 (A549) of 9.36 µM, an IC50 (DU-145 [1]) of 9.36 µM and an IC50 (SK-MEL-28 [2]) of 9.36 µM. For the same compound, the IC50 (HT-29) was 9.36 µM.

With `C/C=C1\NC(=O)[C@H](Cc2ccccc2)NC(=O)[C@@H](C(C)C)NC(=O)[C@@H]([C@H](C)CC)NC(=O)[C@H](NC(=O)[C@H](NC(=O)CCCC(C)C)[C@H](C)CC)[C@H](C)OC(=O)[C@H](C(C)C)NC1=O` the IC50 (A549) was 11.5 µM, the IC50 (DU-145 [3]) was 11.5 µM and the IC50 (SK-MEL-28 [4]) was 11.5 µM. For the same compound, the IC50 (HT-29) was 11.5 µM.

Compound `C/C=C1\NC(=O)[C@H](Cc2ccccc2)NC(=O)[C@@H](C(C)C)NC(=O)[C@@H]([C@H](C)CC)NC(=O)[C@H](NC(=O)[C@H](NC(=O)[C@H](CCCN)NC(=O)[C@H]2CCCN2C(=O)[C@H](NC(=O)[C@@H](NC(=O)[C@@H](NC(=O)[C@H](NC(=O)CCCN(C)C)C(C)C)[C@@H](C)O)C(C)C)C(C)C)[C@H](C)CC)[C@H](C)OC(=O)[C@H](C(C)C)NC1=O` has an IC50 (A549) of 6.77 µM, an IC50 (DU-145 [1]) of 6.77 µM and an IC50 (SK-MEL-28 [2]) of 6.77 µM. It also gave an IC50 (HT-29) of 6.77 µM.

`CC[C@@H](C)[C@@H](NC(=O)[C@H](CCCN)NC(=O)[C@H]1CCCN1C(=O)[C@H](NC(=O)[C@@H](NC(=O)[C@@H](NC(=O)[C@H](NC(=O)CCCC(C)C)C(C)C)[C@@H](C)O)C(C)C)C(C)C)C(=O)N[C@H]1C(=O)N[C@H]([C@H](C)CC)C(=O)N[C@H](C(C)C)C(=O)N[C@@H](Cc2ccccc2)C(=O)N[C@H]([C@@H](C)O)C(=O)N[C@@H](C(C)C)C(=O)O[C@H]1C` gave an IC50 (A549) of 11.5 µM, an IC50 (DU-145 [3]) of 18.4 µM and an IC50 (SK-MEL-28 [4]) of 11.7 µM. It also gave an IC50 (HT-29) of 8.52 µM.

Compound `C/C=C1\NC(=O)[C@H](Cc2ccccc2)NC(=O)[C@@H](C(C)C)NC(=O)[C@@H]([C@H](C)CC)NC(=O)[C@H](NC(=O)[C@H](NC(=O)[C@@H](NC(=O)[C@@H](NC(=O)[C@H](NC(=O)CCCC(C)C)C(C)C)[C@@H](C)O)C(C)C)[C@H](C)CC)[C@H](C)OC(=O)[C@H](C(C)C)NC1=O` has an IC50 (A549) of 4.3 µM, an IC50 (DU-145 [1]) of 4.3 µM and an IC50 (SK-MEL-28 [2]) of 4.3 µM. The IC50 (HT-29) was 4.3 µM.

In the case of `C/C=C1\NC(=O)[C@H](Cc2ccccc2)NC(=O)[C@@H](C(C)C)NC(=O)[C@@H]([C@H](C)CC)NC(=O)[C@H](NC(=O)[C@H](NC(=O)[C@H](CCCN)NC(=O)[C@H]2CCCN2C(=O)[C@H](NC(=O)[C@@H](NC(=O)[C@@H](NC(=O)[C@H](NC(=O)CCCC(C)C)C(C)C)[C@@H](C)O)C(C)C)C(C)C)[C@H](C)CC)[C@H](C)OC(=O)[C@H](C(C)C)NC1=O` [KAHALALIDE F], the GI50 (LoVo [5]) is reported as 0.299 µM, the TGI (LoVo [5]) is reported as 0.485 µM and the CC50 (LoVo [5]; [10]) is reported as 1.47 µM. For the same compound, the LC50 (A549) was 4.52 µM, the TGI (A549) was 2.2 µM and the GI50 (A549; read-out: GI50) was 1.16 µM. The GI50 (K562) was 1.93 µM, the TGI (K562) was 3.32 µM and the CC50 (K562; [10]) was 5.28 µM. It also gave a GI50 (LoVo [6]) of 0.334 µM, a TGI (LoVo [6]) of 0.614 µM and a CC50 (LoVo [6]; [10]) of 1.51 µM. For the same compound, the TGI (DU-145 [1]) was 1.72 µM, the GI50 (DU-145 [1]; read-out: GI50) was 0.931 µM and the CC50 (DU-145 [1]; [10]) was 3.72 µM. It also gave a TGI (SK-MEL-28 [4]) of 2.26 µM, a GI50 (SK-MEL-28 [4]; read-out: GI50) of 1.19 µM and a CC50 (SK-MEL-28 [4]; [10]) of 4.5 µM. It also gave a GI50 (HT-29) of 0.432 µM, a TGI (HT-29) of 0.915 µM and a CC50 (HT-29; [10]) of 2.24 µM. It also gave a GI50 (PANC-1) of 1.77 µM, a TGI (PANC-1) of 3.33 µM and a CC50 (PANC-1; [10]) of 5.07 µM. The GI50 (HeLa) was 0.965 µM, the TGI (HeLa) was 1.97 µM and the CC50 (HeLa; [10]) was 4.73 µM. The TGI [7] was 1.3 µM, the GI50 ([7]; read-out: GI50) was 0.55 µM and the CC50 [7, 10] was 3.28 µM. The GI50 [8] was 0.975 µM, the LC50 (concentration giving 50% net cell kill) [8] was 4.29 µM and the TGI [8] was 2.02 µM. The TGI (SK-BR-3) was 0.81 µM, the GI50 (SK-BR-3; read-out: GI50) was 0.363 µM and the CC50 (SK-BR-3; [10]) was 1.98 µM. It also gave a TGI [9] of 1.18 µM, a GI50 ([9]; read-out: GI50) of 0.493 µM and a CC50 [9, 10] of 3.22 µM. The GI50 (LNCaP) was 0.96 µM, the TGI (LNCaP) was 1.96 µM and the CC50 (LNCaP; [10]) was 4.26 µM.
